How the values were obtained:
Assay type in all cases: functional
T47D = assay: Antiproliferative activity against human T47D cells assessed as growth inhibition after 48 hrs by SRB assay
How it was run: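 T-47D cells grown at 37 °C, 5% CO₂ in serum- and 2 mM L-glutamine-containing medium. Trypsinized, viability >97% by trypan blue, seeded at 15,000 cells/well. Compounds added day 1 in triplicate dilutions (DMSO vehicle 0.25% v/v as control) for 48 h. Cold 50% TCA fixation 60 min at 4 °C, SRB read at 492 nm with blank correction.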

SW1573 = assay: Antiproliferative activity against human SW1573 cells assessed as growth inhibition after 48 hrs by SRB assay; settings: SW1573, 48 h
How it was run: (§1)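 Cells maintained at 37 °C, 5% CO₂ in medium with foetal calf serum and 2 mM L-glutamine. Trypsinized into antibiotic medium, >97% viable by trypan blue, plated at 10,000 cells/well. Triplicate dilutions from DMSO stocks (0.25% v/v DMSO control) added on day 1 for 48 h. TCA fixation (50%, 4 °C, 60 min), SRB stain, OD 492 nm corrected for medium-only blank.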

WiDr = assay: Antiproliferative activity against human WiDr cells assessed as growth inhibition after 48 hrs by SRB assay
How it was run: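 WiDr cells seeded at 20,000 cells/well after trypsinization into antibiotic-containing medium (trypan blue viability >97%). Culture at 37 °C, 5% CO₂ with foetal calf serum and 2 mM L-glutamine. Exposure to triplicate compound dilutions from DMSO stocks (0.25% v/v DMSO control) started day 1, lasting 48 h. Fixed with ice-cold 50% TCA, 60 min at 4 °C, then SRB, OD 492 nm background-subtracted.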

A549 = assay: Antiproliferative activity against human A549 cells assessed as growth inhibition after 48 hrs by SRB assay; settings: A549, 48 h
How it was run: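 Cells kept in medium with foetal calf serum and 2 mM L-glutamine at 37 °C, 5% CO₂. Trypsinized, resuspended in penicillin/streptomycin medium, >97% trypan blue viability, seeded at 10,000 cells/well. Compounds from DMSO stocks (0.25% v/v DMSO control), triplicate dilutions, added day 1 for 48 h. Fixed with cold 50% TCA for 60 min at 4 °C, then SRB staining, OD 492 nm, background corrected.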

[1] = Antiproliferative activity against human HBL100 cells assessed as growth inhibition after 48 hrs by SRB assay; settings: HBL-100, 48 h; how it was run: as §1
HeLa = assay: Antiproliferative activity against human HeLa cells assessed as growth inhibition after 48 hrs by SRB assay; how it was run: as §1

Structure (SMILES)	GI50 (T47D) [µM]	GI50 (SW1573) [µM]	GI50 (A549) [µM]	GI50 (HeLa) [µM]	GI50 (WiDr) [µM]	GI50 [1] [µM]
COC(=O)[C@@]1(C)CCC=C2[C@@H]1CC[C@@H](C)[C@]2(C)Cc1c[nH]c2c(Cl)cccc12	24	14	22	14	31	19
COC(=O)[C@@]1(C)CCC=C2[C@@H]1CC[C@@H](C)[C@]2(C)Cc1c[nH]c2ccc(Cl)cc12	17	11	16	11	20	17
COC(=O)[C@@]1(C)CCC=C2[C@@H]1CC[C@@H](C)[C@]2(C)Cc1c(C)[nH]c2ccc(F)cc12	15	12	15	11	17	14
COC(=O)[C@@]1(C)CC[C@@H]2C3=C1CC[C@@H](C)[C@]3(C)C[C@@H]1c3cc(Cl)ccc3N[C@H]21	28	38	35	23	48	28
COC(=O)[C@@]1(C)CCC=C2[C@@H]1CC[C@@H](C)[C@]2(C)Cc1c(C)[nH]c2ccccc12	17	14	15	11	19	14
COC(=O)[C@@]1(C)CC[C@@H]2C3=C1CC[C@@H](C)[C@]3(C)Cc1c2[nH]c2ccccc12	3.4	8.3	4.6	3.2	4	3.5
COC(=O)[C@@]1(C)CCC=C2[C@@H]1CC[C@@H](C)[C@]2(C)Cc1c(C)n(C(c2ccccc2)c2ccccc2)c2ccc(Cl)cc12	> 100	> 100	> 100	> 100	> 100	> 100
COC(=O)[C@@]1(C)CCC=C2[C@@H]1CC[C@@H](C)[C@]2(C)Cc1c(C)[nH]c2ccc(C(F)(F)F)cc12	21	15	17	12	21	16
COC(=O)[C@@]1(C)CC[C@@H]2C3=C1CC[C@@H](C)[C@]3(C)C[C@@H]1c3ccccc3N[C@H]21	35	30	39	19	50	78
COC(=O)[C@@]1(C)CC[C@@H]2C3=C1CC[C@@H](C)[C@]3(C)Cc1c2[nH]c2ccc(C)cc12	16	15	16	11	19	11
COC(=O)[C@@]1(C)CCC=C2[C@@H]1CC[C@@H](C)[C@]2(C)Cc1c(/C=C/[N+](=O)[O-])[nH]c2ccccc12	15	13	13	6.9	21	16
COC(=O)[C@@]1(C)CCC=C2[C@@H]1CC[C@@H](C)[C@]2(C)Cc1c(C)[nH]c2c(Cl)cccc12	27	19	20	17	29	22
COC(=O)[C@@]1(C)CC[C@@H]2C3=C1CC[C@@H](C)[C@]3(C)C[C@@H]1c3cc(Br)ccc3N[C@H]21	31	45	40	25	55	34
COC(=O)[C@@]1(C)CCC=C2[C@@H]1CC[C@@H](C)[C@]2(C)Cc1c[nH]c2ccc(F)cc12	3.9	7.3	6.2	3.7	8	4.8
COC(=O)[C@@]1(C)CC[C@@H]2C3=C1CC[C@@H](C)[C@]3(C)Cc1c2[nH]c2ccc(OC)cc12	6.5	5.9	7.7	3.9	1.2	5
COC(=O)[C@@]1(C)CCC=C2[C@@H]1CC[C@@H](C)[C@]2(C)Cc1c[nH]c2ccc(OC)cc12	3.7	1.3	2.2	1.2	5.7	2.1
COC(=O)[C@@]1(C)CC[C@@H]2C3=C1CC[C@@H](C)[C@]3(C)Cc1c2[nH]c2c(C)cccc12	23	16	16	12	22	13

Further compounds by falling GI50 (T47D), results first:

GI50 (T47D) [µM]	GI50 (SW1573) [µM]	GI50 (A549) [µM]	GI50 (HeLa) [µM]	Structure (SMILES)	GI50 (WiDr) [µM]	GI50 [1] [µM]
37	44	42	22	COC(=O)[C@@]1(C)CC[C@@H]2C3=C1CC[C@@H](C)[C@]3(C)C[C@@H]1c3cccc(Br)c3N[C@H]21	54	40
31	25	27	22	COC(=O)[C@@]1(C)CCC=C2[C@@H]1CC[C@@H](C)[C@]2(C)Cc1c(C)[nH]c2c(Br)cccc12	38	27
31	18	26	17	COC(=O)[C@@]1(C)CCC=C2[C@@H]1CC[C@@H](C)[C@]2(C)Cc1c(C)[nH]c2ccc(C)cc12	28	25
31	26	35	18	COC(=O)[C@@]1(C)CC[C@@H]2C3=C1CC[C@@H](C)[C@]3(C)Cc1c2[nH]c2c(Br)cccc12	37	26
27	27	25	20	COC(=O)[C@@]1(C)CC[C@@H]2C3=C1CC[C@@H](C)[C@]3(C)C[C@@H]1c3cc(F)ccc3N[C@H]21	32	18
24	14	22	13	COC(=O)[C@@]1(C)CCC=C2[C@@H]1CC[C@@H](C)[C@]2(C)Cc1c[nH]c2c(Br)cccc12	32	18
21	17	21	12	COC(=O)[C@@]1(C)CC[C@@H]2C3=C1CC[C@@H](C)[C@]3(C)Cc1c2[nH]c2c(Cl)cccc12	21	16
21	15	16	12	COC(=O)[C@@]1(C)CCC=C2[C@@H]1CC[C@@H](C)[C@]2(C)Cc1c(C)[nH]c2ccc(OC)cc12	17	16
21	12	17	14	COC(=O)[C@@]1(C)CC[C@@H]2C3=C1CC[C@@H](C)[C@]3(C)Cc1c2[nH]c2ccc(Br)cc12	22	16
20	15	17	14	COC(=O)[C@@]1(C)CCC=C2[C@@H]1CC[C@@H](C)[C@]2(C)Cc1c[nH]c2ccc(C)cc12	22	18
19	15	14	14	COC(=O)[C@@]1(C)CCC=C2[C@@H]1CC[C@@H](C)[C@]2(C)Cc1c(C)[nH]c2c(C)cccc12	21	16
18	7.8	11	4.9	COC(=O)[C@@]1(C)CCC=C2[C@@H]1CC[C@@H](C)[C@]2(C)Cc1c[nH]c2c(C)cccc12	26	8
17	14	17	12	COC(=O)[C@@]1(C)CCC=C2[C@@H]1CC[C@@H](C)[C@]2(C)Cc1c(C)[nH]c2ccc(Cl)cc12	18	15
16	14	15	11	COC(=O)[C@@]1(C)CCC=C2[C@@H]1CC[C@@H](C)[C@]2(C)Cc1c(C)[nH]c2ccc(Br)cc12	15	15
16	12	15	10	COC(=O)[C@@]1(C)CCC=C2[C@@H]1CC[C@@H](C)[C@]2(C)Cc1c[nH]c2ccc(Br)cc12	20	16
4.2	7.3	5	3.6	COC(=O)[C@@]1(C)CCC=C2[C@@H]1CC[C@@H](C)[C@]2(C)Cc1c[nH]c2ccccc12	8.7	4.5
